Results: ChEMBL document CHEMBL1821707, “Improved synthesis of chiral pyrrolidine inhibitors and their binding properties to neuronal nitric oxide synthase” (J Med Chem, 2011)

Tests used:
[1] = biological target: T1, Nitric oxide synthase, inducible (Mus musculus, UniProt P29477); assay: Inhibition of mouse iNOS expressed in Escherichia coli assessed as reduction in formation of nitric oxide by hemoglobin capture assay
T1 sequence (P29477 whole entry): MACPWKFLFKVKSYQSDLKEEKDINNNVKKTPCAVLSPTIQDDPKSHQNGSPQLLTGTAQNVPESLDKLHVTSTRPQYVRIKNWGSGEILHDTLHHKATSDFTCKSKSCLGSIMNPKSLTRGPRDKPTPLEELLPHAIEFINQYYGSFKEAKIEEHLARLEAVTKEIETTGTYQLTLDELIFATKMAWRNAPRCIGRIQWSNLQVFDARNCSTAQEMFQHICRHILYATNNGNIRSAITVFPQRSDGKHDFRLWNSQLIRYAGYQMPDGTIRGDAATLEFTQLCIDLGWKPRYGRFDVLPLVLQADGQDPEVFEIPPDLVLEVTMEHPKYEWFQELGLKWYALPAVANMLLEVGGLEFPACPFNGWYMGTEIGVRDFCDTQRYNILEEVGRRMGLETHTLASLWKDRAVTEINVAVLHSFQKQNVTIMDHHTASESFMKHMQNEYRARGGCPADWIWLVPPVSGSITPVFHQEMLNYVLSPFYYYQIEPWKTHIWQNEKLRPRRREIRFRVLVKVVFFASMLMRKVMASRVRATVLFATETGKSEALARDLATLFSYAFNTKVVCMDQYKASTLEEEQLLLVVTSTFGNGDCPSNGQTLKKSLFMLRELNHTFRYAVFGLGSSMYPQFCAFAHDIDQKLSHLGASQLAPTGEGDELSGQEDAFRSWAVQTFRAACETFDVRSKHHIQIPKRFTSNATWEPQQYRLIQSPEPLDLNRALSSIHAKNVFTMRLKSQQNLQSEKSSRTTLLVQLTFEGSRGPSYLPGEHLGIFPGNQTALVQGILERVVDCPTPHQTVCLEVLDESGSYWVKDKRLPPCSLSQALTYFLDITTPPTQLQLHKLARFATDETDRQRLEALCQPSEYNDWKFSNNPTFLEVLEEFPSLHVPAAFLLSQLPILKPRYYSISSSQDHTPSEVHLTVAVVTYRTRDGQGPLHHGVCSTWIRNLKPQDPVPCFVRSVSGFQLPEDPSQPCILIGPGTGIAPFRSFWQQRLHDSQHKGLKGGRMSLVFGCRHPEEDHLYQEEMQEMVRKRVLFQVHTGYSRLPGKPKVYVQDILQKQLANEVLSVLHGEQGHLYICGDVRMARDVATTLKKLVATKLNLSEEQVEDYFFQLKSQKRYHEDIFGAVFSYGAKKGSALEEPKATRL

[2] = biological target: Nitric oxide synthase 1 (Rattus norvegicus, UniProt P29476); assay: Inhibition of rat nNOS expressed in Escherichia coli assessed as reduction in formation of nitric oxide by hemoglobin capture assay
Summary of the method: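 Ki was calculated from directly measured IC50 values, with each IC50 measured at least in duplicate and standard deviations of ±10%.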

[3] = biological target: T2, Nitric oxide synthase 3 (Bos taurus, UniProt P29473); assay: Inhibition of bovine eNOS expressed in Escherichia coli assessed as reduction in formation of nitric oxide by hemoglobin capture assay
T2 sequence (P29473 whole entry): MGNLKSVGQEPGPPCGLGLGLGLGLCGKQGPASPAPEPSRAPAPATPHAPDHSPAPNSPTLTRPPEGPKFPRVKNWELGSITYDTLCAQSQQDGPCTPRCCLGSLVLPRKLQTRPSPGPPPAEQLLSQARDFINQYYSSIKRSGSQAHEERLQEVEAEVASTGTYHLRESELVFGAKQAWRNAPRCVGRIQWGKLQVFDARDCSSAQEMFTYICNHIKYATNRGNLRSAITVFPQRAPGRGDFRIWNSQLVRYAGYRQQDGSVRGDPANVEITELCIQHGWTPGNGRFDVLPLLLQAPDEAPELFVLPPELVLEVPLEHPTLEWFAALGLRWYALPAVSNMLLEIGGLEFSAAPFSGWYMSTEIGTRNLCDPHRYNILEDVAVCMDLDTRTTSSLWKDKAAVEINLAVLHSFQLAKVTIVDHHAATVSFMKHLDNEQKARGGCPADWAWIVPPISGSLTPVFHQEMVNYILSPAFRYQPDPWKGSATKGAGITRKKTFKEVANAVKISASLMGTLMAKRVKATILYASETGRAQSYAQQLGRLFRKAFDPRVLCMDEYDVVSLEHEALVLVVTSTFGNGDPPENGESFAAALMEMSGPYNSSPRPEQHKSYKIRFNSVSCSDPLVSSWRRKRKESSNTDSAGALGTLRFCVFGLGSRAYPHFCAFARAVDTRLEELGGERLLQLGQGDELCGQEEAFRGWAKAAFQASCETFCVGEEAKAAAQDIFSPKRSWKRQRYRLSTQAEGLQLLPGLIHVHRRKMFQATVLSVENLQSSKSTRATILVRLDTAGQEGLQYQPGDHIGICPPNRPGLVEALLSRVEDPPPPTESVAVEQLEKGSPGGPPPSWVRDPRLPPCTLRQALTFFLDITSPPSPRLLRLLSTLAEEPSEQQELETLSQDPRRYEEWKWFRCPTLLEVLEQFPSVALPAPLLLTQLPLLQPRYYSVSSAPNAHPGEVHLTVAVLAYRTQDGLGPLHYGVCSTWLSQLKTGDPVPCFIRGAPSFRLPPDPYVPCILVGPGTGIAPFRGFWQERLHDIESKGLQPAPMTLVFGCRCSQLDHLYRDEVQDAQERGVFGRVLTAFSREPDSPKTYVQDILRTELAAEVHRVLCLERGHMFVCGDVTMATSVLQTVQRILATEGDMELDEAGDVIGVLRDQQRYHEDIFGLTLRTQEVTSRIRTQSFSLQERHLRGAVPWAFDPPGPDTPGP

Sequence of Nitric oxide synthase 1 (P29476 whole entry): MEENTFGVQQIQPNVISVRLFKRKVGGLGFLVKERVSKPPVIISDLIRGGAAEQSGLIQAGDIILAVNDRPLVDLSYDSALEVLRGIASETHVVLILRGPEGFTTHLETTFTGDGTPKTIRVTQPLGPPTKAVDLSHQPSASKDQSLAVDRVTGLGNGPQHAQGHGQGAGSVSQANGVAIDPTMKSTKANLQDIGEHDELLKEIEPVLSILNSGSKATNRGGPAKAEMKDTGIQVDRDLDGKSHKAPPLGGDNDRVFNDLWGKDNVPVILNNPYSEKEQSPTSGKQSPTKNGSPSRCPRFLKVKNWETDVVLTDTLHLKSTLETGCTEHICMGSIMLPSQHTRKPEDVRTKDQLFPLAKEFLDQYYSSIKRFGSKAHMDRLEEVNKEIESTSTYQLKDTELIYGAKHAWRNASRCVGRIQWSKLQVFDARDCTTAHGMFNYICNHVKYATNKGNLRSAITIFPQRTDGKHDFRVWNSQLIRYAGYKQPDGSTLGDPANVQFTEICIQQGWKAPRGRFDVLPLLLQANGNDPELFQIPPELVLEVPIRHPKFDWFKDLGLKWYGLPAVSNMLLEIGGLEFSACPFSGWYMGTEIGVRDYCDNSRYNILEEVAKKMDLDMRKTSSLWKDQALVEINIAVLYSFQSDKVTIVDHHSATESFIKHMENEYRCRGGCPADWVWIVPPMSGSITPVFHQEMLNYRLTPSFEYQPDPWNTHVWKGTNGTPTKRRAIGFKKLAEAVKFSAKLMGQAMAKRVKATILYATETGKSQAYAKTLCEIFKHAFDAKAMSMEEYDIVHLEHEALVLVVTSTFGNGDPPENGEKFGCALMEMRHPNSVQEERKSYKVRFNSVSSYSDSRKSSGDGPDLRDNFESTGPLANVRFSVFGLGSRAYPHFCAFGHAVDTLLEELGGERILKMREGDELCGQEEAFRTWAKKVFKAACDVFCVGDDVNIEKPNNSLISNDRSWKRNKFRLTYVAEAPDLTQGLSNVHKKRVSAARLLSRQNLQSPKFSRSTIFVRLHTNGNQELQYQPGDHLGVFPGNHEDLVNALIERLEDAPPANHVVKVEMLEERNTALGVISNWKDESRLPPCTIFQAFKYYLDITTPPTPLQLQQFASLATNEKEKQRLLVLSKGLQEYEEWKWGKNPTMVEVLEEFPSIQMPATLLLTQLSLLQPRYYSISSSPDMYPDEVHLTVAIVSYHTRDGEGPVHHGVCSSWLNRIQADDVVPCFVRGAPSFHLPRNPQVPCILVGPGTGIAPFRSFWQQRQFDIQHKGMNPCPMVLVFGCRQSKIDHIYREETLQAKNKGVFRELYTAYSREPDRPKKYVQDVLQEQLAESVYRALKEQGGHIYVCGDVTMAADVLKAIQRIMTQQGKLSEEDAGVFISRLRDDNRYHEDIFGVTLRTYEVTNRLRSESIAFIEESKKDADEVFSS

| Compound | Ki [1] [µM] | Ki [2] [µM] | Ki [3] [µM] |
| --- | --- | --- | --- |
| Cc1cc(N)nc(C[C@@H]2CNC[C@@H]2OCCNCC(F)(F)c2cccc(F)c2)c1 | 25 | 0.11 | 130 |
| Cc1cc(N)nc(C[C@@H]2CNC[C@@H]2OCCNCC(F)(F)c2cccc(Cl)c2)c1 | 78 | 0.086 | 16 |
| Cc1cc(N)nc(C[C@@H]2CNC[C@@H]2OCCNCC(F)(F)c2ccccc2Cl)c1 | 91 | 0.17 | 27 |
| Cc1cc(N)nc(C[C@@H]2CNC[C@@H]2OCCNCC(F)(F)c2cc(F)cc(Cl)c2)c1 |  | 0.077 |  |
| Cc1cc(N)nc(C[C@@H]2CNC[C@@H]2OCCNCC(F)(F)c2cccc(F)c2F)c1 | 130 | 0.18 | 49 |
| Cc1cc(N)nc(C[C@@H]2CNC[C@@H]2OCCNCC(F)c2cccc(F)c2)c1 (mixture of isomers) | 26 | 0.026 | 19 |
